Each block holds one compound with its values, some of them ahead of it. Calls of active or inactive are those of the source. No cut-off for these calls is given here.
Tests used:
[1] = biological target: T1, Phosphatidylinositol 3-kinase catalytic subunit type 3 (Homo sapiens, UniProt Q8NEB9); assay: Inhibition of recombinant human VPS34 using L-alpha-phosphatidylinositol as substrate incubated for 10 mins by luminescence based ATP detection assay
How it was run: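 VPS34 biochemical IC50 was measured with a luminescence-based ATP detection read-out.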

[2] = Intrinsic clearance in mouse liver microsomes by LC-MS/MS analysis; format: ADME; settings: read-out: CLH
[3] = biological target: T2, Phosphatidylinositol 4,5-bisphosphate 3-kinase catalytic subunit delta isoform (Homo sapiens, UniProt O00329); assay: Inhibition of PI3Kdelta (unknown origin)
T2 sequence (O00329 whole entry): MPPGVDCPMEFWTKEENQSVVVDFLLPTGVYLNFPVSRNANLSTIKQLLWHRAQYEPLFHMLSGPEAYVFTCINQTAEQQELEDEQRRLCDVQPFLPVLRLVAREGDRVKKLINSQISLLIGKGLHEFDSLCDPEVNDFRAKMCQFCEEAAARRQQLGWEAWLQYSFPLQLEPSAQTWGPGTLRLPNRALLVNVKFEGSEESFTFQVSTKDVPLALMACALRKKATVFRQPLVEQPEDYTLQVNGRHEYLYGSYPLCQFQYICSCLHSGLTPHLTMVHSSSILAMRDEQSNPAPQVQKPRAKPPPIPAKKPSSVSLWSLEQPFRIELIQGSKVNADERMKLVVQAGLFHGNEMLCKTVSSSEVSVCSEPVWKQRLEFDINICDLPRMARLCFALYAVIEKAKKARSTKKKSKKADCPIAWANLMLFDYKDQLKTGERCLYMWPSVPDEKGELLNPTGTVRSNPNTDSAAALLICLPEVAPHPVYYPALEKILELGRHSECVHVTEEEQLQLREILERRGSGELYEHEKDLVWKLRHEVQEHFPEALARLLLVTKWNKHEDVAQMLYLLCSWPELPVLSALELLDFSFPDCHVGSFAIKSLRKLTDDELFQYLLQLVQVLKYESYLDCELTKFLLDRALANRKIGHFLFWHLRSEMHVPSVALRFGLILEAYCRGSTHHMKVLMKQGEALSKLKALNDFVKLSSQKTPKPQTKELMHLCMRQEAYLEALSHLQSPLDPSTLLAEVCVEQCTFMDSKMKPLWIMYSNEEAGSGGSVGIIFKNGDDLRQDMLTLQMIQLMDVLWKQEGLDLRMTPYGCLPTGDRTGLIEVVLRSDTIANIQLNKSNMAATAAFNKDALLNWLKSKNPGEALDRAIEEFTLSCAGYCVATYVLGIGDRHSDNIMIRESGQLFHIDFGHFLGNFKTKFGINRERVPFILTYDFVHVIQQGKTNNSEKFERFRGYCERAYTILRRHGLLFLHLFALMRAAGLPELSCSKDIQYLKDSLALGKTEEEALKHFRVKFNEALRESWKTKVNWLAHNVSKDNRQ

[4] = biological target: Phosphatidylinositol 4,5-bisphosphate 3-kinase catalytic subunit gamma isoform (Homo sapiens, UniProt P48736); assay: Inhibition of PI3Kgamma (unknown origin)
[5] = biological target: Phosphatidylinositol 4,5-bisphosphate 3-kinase catalytic subunit alpha isoform (Homo sapiens, UniProt P42336); assay: Inhibition of PI3Kalpha (unknown origin)
[6] = biological target: Phosphatidylinositol 4,5-bisphosphate 3-kinase catalytic subunit beta isoform (Homo sapiens, UniProt P42338); assay: Inhibition of PI3Kbeta (unknown origin)
[7] = biological target: T1, Phosphatidylinositol 3-kinase catalytic subunit type 3; assay: Inhibition of VPS34 in human U2OS cells incubated for 2 hrs by GFP-FYVE reporter gene assay; format: cell-based
[8] = biological target: T1, Phosphatidylinositol 3-kinase catalytic subunit type 3; assay: Inhibition of VPS34 in human DLD1 cells assessed as prevention of NDP52 protein degradation at 1 to 10 uM incubated for 24 hrs by Western blot analysis; format: cell-based; settings: DLD-1
[9] = biological target: T1, Phosphatidylinositol 3-kinase catalytic subunit type 3; assay: Inhibition of VPS34 in human DLD1 cells assessed as prevention of NBR1 protein degradation at 1 to 10 uM incubated for 24 hrs by Western blot analysis; format: cell-based; settings: DLD-1
[10] = biological target: T1, Phosphatidylinositol 3-kinase catalytic subunit type 3; assay: Inhibition of VPS34 in human DLD1 cells assessed as prevention of NCOA4 protein degradation at 1 to 10 uM incubated for 24 hrs by Western blot analysis; format: cell-based; settings: DLD-1
[11] = biological target: T1, Phosphatidylinositol 3-kinase catalytic subunit type 3; assay: Inhibition of VPS34 in human DLD1 cells assessed as prevention of p62 degradation at 1 to 10 uM incubated for 24 hrs by Western blot analysis; format: cell-based; settings: DLD-1
[12] = biological target: T1, Phosphatidylinositol 3-kinase catalytic subunit type 3; assay: Inhibition of VPS34 in human DLD1 cells assessed as prevention of FTH1 protein degradation at 1 to 10 uM incubated for 24 hrs by Western blot analysis; format: cell-based; settings: DLD-1
[13] = biological target: Phosphatidylinositol 4-kinase beta (Homo sapiens, UniProt Q9UBF8); assay: Inhibition of PI4Kbeta (unknown origin)
RKO = assay: Antitumor activity against human RKO cells xenografted in athymic nude mouse assessed as reduction in tumor volume at 50 mg/kg, po bid for 7 days; format: functional, organism-based
[14] = Clearance in C57BL/6 mouse at 2 mg/kg, iv; format: ADME, organism-based; settings: in vivo
How it was run: (§1)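 Pharmacokinetics in C57BL/6 mice after a single dose, either intravenous at 2 mg/kg or oral at 10 mg/kg. Mean parameters reported: AUCinf, CL, Vdss, t1/2, Tmax, Cmax and F. Clearance was also expressed as a percentage of hepatic blood flow.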

Homo sapiens [15] = species on record: Homo sapiens; assay: Selectivity ratio of IC50 for TAK1 (unknown origin) to recombinant human VPS34
Mus musculus [16] = assay: Inhibition of autophagy in athymic nude mouse xenografted with human RKO cells assessed as accumulation of LC3-2 protein at 50 mg/kg, po bid for 7 days by SDS-PAGE analysis; format: functional, organism-based; settings: TDE = time-dependent effect
How it was run: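 Nude mice bearing RKO colon cancer tumors were dosed orally at 50 mg/kg twice daily (BID) for 7 days. LC3-II in tumor samples was followed over time by immunoblot, one lane per individual mouse.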

Homo sapiens [17] = species on record: Homo sapiens; assay: Selectivity ratio of IC50 for PI3Kgamma (unknown origin) to recombinant human VPS34
Homo sapiens [18] = species on record: Homo sapiens; assay: Selectivity ratio of IC50 for PI3Kdelta (unknown origin) to recombinant human VPS34
[19] = Cmax in C57BL/6 mouse at 10 mg/kg, po; format: ADME, organism-based; design: dose 10 mg/kg, route oral; settings: in vivo; how it was run: as §1
[20] = AUC (0 to infinity) in C57BL/6 mouse at 10 mg/kg, po; format: ADME, organism-based; design: dose 10 mg/kg, route oral, time infinity; settings: in vivo; how it was run: as §1
[21] = Half life in C57BL/6 mouse at 2 mg/kg, iv; format: ADME, organism-based; settings: in vivo; how it was run: as §1
Homo sapiens [22] = species on record: Homo sapiens; assay: Selectivity ratio of IC50 for PI3Kalpha (unknown origin) to recombinant human VPS34
[23] = AUC (0 to infinity) in C57BL/6 mouse at 2 mg/kg, iv; format: ADME, organism-based; design: dose 2 mg/kg, route intravenous, time infinity; settings: in vivo; how it was run: as §1
[24] = Oral bioavailability in C57BL/6 mouse at 10 mg/kg; format: ADME, organism-based; settings: in vivo; how it was run: as §1
[25] = biological target: T1, Phosphatidylinositol 3-kinase catalytic subunit type 3; assay: Inhibition of VPS34 in human DLD1 cells assessed as increase in LC3-2 protein expression at 1 to 10 uM incubated for 24 hrs by Western blot analysis; format: cell-based; settings: DLD-1
[26] = Volume of distribution at steady state in C57BL/6 mouse at 2 mg/kg, iv; format: ADME, organism-based; settings: in vivo, read-out: Vdss; how it was run: as §1
[27] = Systemic clearance in C57BL/6 mouse at 10 mg/kg, po; format: ADME, organism-based; settings: in vivo; how it was run: as §1
Mus musculus [28] = assay: Systemic clearance in C57BL/6 mouse at 10 mg/kg, po relative to hepatic blood flow; format: ADME, organism-based, Liver; settings: in vivo; how it was run: as §1
Homo sapiens [29] = species on record: Homo sapiens; assay: Selectivity ratio of IC50 for PI3Kbeta (unknown origin) to recombinant human VPS34
[30] = biological target: T1, Phosphatidylinositol 3-kinase catalytic subunit type 3; assay: Inhibition of VPS34 in human DLD1 cells assessed as increase in LC3-1 protein expression at 1 to 10 uM incubated for 24 hrs by Western blot analysis; format: cell-based; settings: DLD-1
[31] = Tmax in C57BL/6 mouse at 10 mg/kg, po; format: ADME, organism-based; settings: in vivo; how it was run: as §1

T1 sequence (Q8NEB9 whole entry): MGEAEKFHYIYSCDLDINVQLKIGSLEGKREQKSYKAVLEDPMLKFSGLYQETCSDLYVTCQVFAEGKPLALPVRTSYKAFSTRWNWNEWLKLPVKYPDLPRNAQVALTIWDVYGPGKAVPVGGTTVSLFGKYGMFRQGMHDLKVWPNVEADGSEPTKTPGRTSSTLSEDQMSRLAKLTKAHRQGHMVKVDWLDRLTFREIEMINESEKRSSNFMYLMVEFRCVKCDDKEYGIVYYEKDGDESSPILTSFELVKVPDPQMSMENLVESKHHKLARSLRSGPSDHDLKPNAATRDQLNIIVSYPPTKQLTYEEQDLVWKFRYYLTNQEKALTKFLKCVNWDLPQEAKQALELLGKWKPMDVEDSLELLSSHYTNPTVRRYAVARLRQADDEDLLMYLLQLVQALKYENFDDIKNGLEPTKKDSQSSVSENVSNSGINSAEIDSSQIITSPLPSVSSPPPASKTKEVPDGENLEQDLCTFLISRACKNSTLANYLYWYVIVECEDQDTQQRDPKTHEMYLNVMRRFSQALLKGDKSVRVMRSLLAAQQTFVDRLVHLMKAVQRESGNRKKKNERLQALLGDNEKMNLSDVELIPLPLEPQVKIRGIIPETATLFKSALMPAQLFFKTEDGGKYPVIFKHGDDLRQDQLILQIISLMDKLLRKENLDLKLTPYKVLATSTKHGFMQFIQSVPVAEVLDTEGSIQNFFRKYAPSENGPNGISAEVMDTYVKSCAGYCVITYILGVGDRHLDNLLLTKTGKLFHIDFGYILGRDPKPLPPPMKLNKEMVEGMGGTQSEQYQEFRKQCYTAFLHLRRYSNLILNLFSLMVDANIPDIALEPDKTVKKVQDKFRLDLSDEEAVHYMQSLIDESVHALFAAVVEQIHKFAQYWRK
Phosphatidylinositol 4,5-bisphosphate 3-kinase catalytic subunit gamma isoform, sequence (P48736 whole entry, canonical isoform): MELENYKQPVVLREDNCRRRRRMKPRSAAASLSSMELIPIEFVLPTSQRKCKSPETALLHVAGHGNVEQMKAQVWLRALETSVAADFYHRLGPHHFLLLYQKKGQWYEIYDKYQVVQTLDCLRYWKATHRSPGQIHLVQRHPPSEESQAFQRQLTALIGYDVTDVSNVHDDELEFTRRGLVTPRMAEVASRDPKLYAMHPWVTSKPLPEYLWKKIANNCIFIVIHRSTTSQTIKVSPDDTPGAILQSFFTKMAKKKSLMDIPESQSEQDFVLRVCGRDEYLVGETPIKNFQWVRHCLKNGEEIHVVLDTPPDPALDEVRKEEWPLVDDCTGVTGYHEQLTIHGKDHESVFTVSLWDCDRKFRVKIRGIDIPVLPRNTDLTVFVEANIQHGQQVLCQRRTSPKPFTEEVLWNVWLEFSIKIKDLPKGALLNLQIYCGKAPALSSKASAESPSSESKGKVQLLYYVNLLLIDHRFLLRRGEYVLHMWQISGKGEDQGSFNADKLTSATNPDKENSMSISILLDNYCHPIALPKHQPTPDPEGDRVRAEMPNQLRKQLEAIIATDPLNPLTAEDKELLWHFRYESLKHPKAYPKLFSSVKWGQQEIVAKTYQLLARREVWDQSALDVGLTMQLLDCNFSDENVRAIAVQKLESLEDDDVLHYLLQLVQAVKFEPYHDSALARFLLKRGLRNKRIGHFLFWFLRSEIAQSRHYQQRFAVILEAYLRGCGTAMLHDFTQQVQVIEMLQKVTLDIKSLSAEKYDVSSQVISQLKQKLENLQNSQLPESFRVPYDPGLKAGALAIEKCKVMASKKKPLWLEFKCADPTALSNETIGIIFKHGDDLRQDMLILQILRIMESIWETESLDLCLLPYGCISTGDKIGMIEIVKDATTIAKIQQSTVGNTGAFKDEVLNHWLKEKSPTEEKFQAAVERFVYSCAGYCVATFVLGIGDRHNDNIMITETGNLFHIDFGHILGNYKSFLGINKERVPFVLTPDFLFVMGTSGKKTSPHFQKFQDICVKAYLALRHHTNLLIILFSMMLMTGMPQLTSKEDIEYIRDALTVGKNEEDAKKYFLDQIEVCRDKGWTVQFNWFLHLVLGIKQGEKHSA
Phosphatidylinositol 4,5-bisphosphate 3-kinase catalytic subunit alpha isoform, sequence (P42336 whole entry, canonical isoform): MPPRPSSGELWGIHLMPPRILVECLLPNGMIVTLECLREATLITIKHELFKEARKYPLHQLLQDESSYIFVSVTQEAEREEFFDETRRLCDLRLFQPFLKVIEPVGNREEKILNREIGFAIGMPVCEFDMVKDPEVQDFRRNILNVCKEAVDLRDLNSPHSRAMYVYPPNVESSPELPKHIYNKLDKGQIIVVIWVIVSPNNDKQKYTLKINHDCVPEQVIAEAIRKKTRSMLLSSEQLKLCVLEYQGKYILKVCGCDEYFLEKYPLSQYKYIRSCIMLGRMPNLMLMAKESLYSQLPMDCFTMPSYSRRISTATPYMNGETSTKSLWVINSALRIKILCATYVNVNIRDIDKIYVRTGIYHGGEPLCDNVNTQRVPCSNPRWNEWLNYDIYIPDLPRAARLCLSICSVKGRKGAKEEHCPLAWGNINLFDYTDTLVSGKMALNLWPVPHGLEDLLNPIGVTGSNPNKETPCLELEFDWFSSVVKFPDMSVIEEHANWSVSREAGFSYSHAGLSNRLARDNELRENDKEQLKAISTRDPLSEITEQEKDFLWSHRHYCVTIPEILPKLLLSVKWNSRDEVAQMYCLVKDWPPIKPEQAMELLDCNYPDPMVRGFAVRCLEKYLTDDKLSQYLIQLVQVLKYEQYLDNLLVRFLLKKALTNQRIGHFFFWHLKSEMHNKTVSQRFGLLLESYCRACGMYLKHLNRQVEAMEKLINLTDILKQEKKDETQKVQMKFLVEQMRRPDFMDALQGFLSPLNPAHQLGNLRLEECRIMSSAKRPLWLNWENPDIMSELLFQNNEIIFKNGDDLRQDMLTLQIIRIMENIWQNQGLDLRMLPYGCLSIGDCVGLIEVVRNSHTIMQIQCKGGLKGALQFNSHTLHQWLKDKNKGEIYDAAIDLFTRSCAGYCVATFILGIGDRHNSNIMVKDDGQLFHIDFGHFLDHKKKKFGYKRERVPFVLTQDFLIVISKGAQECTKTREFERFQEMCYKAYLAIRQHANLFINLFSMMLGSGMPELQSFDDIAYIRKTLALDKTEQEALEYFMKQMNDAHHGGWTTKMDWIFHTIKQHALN
Phosphatidylinositol 4,5-bisphosphate 3-kinase catalytic subunit beta isoform, sequence (P42338 whole entry, canonical isoform): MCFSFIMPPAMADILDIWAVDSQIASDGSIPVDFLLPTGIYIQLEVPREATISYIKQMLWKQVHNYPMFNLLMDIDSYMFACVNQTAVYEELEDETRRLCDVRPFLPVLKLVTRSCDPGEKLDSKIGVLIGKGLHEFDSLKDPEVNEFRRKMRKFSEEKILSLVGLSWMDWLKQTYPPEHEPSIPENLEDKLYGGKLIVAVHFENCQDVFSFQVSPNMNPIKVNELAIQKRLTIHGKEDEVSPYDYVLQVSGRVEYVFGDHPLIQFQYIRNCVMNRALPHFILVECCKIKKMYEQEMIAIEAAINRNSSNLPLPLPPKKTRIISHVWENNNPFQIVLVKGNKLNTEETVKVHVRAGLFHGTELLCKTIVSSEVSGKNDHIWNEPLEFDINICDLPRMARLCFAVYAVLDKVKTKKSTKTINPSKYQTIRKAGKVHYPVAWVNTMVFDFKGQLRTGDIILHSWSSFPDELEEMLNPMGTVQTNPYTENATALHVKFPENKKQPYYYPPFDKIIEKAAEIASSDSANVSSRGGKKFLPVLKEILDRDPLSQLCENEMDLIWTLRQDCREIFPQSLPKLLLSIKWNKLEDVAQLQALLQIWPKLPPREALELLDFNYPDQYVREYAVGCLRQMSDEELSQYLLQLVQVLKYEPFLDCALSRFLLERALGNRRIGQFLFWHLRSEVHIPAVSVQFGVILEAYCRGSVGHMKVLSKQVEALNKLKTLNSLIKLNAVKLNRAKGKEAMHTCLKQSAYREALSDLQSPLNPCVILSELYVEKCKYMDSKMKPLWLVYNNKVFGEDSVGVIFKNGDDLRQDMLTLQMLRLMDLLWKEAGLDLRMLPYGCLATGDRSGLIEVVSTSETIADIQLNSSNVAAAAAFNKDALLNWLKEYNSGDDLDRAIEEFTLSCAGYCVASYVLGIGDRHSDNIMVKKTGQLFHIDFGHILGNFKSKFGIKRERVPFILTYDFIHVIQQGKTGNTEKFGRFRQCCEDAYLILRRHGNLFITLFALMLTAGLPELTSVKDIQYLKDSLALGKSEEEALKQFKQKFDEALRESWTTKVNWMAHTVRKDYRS
Phosphatidylinositol 4-kinase beta, sequence (Q9UBF8 whole entry): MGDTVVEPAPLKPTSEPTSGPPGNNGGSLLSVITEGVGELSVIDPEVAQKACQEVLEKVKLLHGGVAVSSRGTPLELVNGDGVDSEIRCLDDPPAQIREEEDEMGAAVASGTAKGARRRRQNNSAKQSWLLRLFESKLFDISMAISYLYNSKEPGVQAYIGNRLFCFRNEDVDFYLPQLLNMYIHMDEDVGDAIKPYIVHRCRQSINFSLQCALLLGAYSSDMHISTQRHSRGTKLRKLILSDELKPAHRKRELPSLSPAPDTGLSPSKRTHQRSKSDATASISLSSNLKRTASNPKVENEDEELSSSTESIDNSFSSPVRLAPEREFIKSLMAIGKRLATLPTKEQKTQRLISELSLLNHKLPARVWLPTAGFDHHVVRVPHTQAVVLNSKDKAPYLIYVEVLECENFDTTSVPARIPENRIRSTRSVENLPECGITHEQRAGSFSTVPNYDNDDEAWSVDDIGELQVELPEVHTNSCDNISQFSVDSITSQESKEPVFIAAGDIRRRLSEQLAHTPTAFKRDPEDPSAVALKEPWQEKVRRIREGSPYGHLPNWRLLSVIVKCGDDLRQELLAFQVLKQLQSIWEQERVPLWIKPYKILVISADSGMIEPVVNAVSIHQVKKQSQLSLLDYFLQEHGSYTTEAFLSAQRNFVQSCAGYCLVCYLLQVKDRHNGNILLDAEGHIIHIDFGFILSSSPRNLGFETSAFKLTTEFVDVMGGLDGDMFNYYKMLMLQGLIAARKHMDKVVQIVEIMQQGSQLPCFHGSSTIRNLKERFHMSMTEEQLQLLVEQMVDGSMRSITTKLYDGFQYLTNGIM

Compound: c1cc(Nc2nccc(-c3cncnc3CC3CC3)n2)ccn1
CLint scaled [2]: 69.9 mL/min/kg | IC50 [3]: > 9.1 µM | IC50 [1]: 0.21 µM | IC50 [7]: 0.33 µM

Compound: CNc1ncc(-c2ccnc(Nc3cnc4ccccc4c3)n2)c(CC2CC2)n1
IC50 [1]: 0.13 µM

Compound: Nc1ncc(-c2ccnc(Nc3ccncc3)n2)c(CC2CC2)n1
inhibition [8]: Active | CLint scaled [2]: 72.8 mL/min/kg | inhibition [9]: Active | inhibition [10]: Active | inhibition [11]: Active | inhibition [12]: Active

Compound: CC(C)(C)CNc1ncc(-c2ccnc(Nc3ccncc3)n2)c(CC2CC2)n1
CLint scaled [2]: 67 mL/min/kg | IC50 [3]: 0.5 µM

Compound: CC(C)(O)CNc1ncc(-c2ccnc(Nc3ccncc3)n2)c(CC2CC2)n1
Activity (RKO): inactive | inhibition [8]: Active | CLint scaled [2]: 63.2 mL/min/kg | clearance [14]: 30 mL/min/kg | Ratio IC50 (Homo sapiens [15]): 10 | IC50 [3]: 0.82 µM | inhibition (Mus musculus [16]): tde | Ratio IC50 (Homo sapiens [17]): > 100 | Ratio IC50 (Homo sapiens [18]): 40 | Cmax [19]: 2990 nM | AUC(0-inf) [20]: 6.73 µM·h | half-life [21]: 72 min | Ratio IC50 (Homo sapiens [22]): > 100 | inhibition [9]: Active | AUC(0-inf) [23]: 2.85 µM·h | inhibition [10]: Active | bioavailability [24]: 47% | inhibition [25]: Active | Vd [26]: 1.5 L/kg | CL/F [27]: 30 mL/min/kg | IC50 [7]: 0.025 µM | CL (Mus musculus [28]): 33% | Ratio IC50 (Homo sapiens [29]): > 100 | inhibition [11]: Active | inhibition [12]: Active | inhibition [30]: Active | Tmax [31]: 42 min

Compound: c1ccc(CNc2ncc(-c3ccnc(Nc4ccncc4)n3)c(CC3CC3)n2)cc1
CLint scaled [2]: 74.8 mL/min/kg | IC50 [3]: 3.7 µM

Compound: COc1ncc(-c2ccnc(Nc3ccncc3)n2)c(CC2CC2)n1
CLint scaled [2]: 84.7 mL/min/kg | IC50 [3]: 8.5 µM

Compound: CC(C)(C)Nc1ncc(-c2ccnc(Nc3ccncc3)n2)c(CC2CC2)n1
CLint scaled [2]: 85.5 mL/min/kg | IC50 [3]: 0.74 µM

Second part, the compound after the results:

IC50 [1]: 0.41 µM
Compound: CNc1ncc(-c2ccnc(N[C@H]3CC[C@H](N)CC3)n2)c(CC2CC2)n1

CLint scaled [2]: 86.7 mL/min/kg | IC50 [3]: 2.9 µM | IC50 [4]: 1.9 µM | IC50 [5]: 6.8 µM | IC50 [6]: > 9.1 µM | IC50 [7]: 0.014 µM
Compound: CNc1ncc(-c2ccnc(Nc3ccncc3)n2)c(CC2CC2)n1

IC50 [1]: 0.29 µM
Compound: CNc1ncc(-c2ccnc(Nc3ccccc3)n2)c(CC2CC2)n1

IC50 [1]: 3.4 µM
Compound: CNc1ncc(-c2ccnc(NC3CCCCC3)n2)c(CC2CC2)n1

CLint scaled [2]: 82.6 mL/min/kg | IC50 [3]: 7 µM | IC50 [4]: 8.5 µM | IC50 [5]: 6.2 µM | IC50 [6]: > 9.1 µM | IC50 [13]: 3.8 µM
Compound: CNc1ncc(-c2ccnc(N[C@H]3CC[C@H](O)CC3)n2)c(CC2CC2)n1

CLint scaled [2]: 65.8 mL/min/kg | IC50 [3]: 4.2 µM | IC50 [1]: 0.24 µM | IC50 [7]: 0.27 µM
Compound: c1cc(Nc2nccc(-c3cnc(NC4CCOCC4)nc3CC3CC3)n2)ccn1

IC50 [1]: 6.3 µM
Compound: CNc1ncc(-c2ccnc(NCCCO)n2)c(CC2CC2)n1

From ChEMBL document CHEMBL3779810, “Potent, Selective, and Orally Bioavailable Inhibitors of VPS34 Provide Chemical Tools to Modulate Autophagy in Vivo” (ACS Med Chem Lett, 2016)
